Assay results reported in ChEMBL document CHEMBL1125920, “Synthesis and biological activity of 5-alkyl-1,7,8-trisubstituted-6-fluoroquinoline-3-carboxylic acids” (1991).
Converted amounts (≈) assume the structure as drawn.

Legend:
Enterobacter cloacae = experiment: Antibacterial activity against gram negative organism, […] (MA2646); type: functional
Escherichia coli = experiment: Antibacterial activity was determined against gram negative organism, E. coli(vogel); type: functional
Summary of the method: (§1)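 MIC by standard microtitration against a panel of 10 representative Gram-negative and Gram-positive organisms; values reported in µg/mL.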

Klebsiella pneumoniae = experiment: Antibacterial activity was determined against gram negative organism, K. pneumoniae (MGH-2); type: functional; summary of the method: as §1
Pseudomonas aeruginosa = experiment: Antibacterial activity was determined against gram negative organism, Pseudomonas aeruginosa (UI-18); type: functional; summary of the method: as §1
Bacteria = experiment: Antibacterial activity was determined against gram negative organism, Providencia rettgeri. (M1771); type: functional; summary of the method: as §1
Streptococcus pneumoniae = experiment: Antibacterial activity was determined against gram positive organism, Streptococcus pneumoniae (SV-1); type: functional; summary of the method: as §1
Enterococcus faecalis = experiment: Antibacterial activity was determined against gram positive organism, Streptococcus faecalis (MGH-2); type: functional; summary of the method: as §1
Streptococcus pyogenes = experiment: Antibacterial activity was determined against gram positive organism, Streptococcus pyogenes (C203); type: functional; summary of the method: as §1
Staphylococcus aureus [1] = experiment: Antibacterial activity was determined against gram positive organism, Staphylococcus aureus (H228); type: functional; summary of the method: as §1
Staphylococcus aureus [2] = experiment: Antibacterial activity was determined against gram positive organism, Staphylococcus aureus (UC76); type: functional; summary of the method: as §1
[3] = MIC ratio measured as the mean MICs of gram-negative bacteria; type: functional
Summary of the method: (§2)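 Geometric mean of the MICs (µg/mL) over the Gram-negative or the Gram-positive strains of the 10-organism microtitration panel, calculated separately for each class.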

[4] = MIC ratio measured as the mean MICs of gram-positive bacteria; type: functional; summary of the method: as §2
[5] = target: DNA gyrase (Escherichia coli) (UniProt P0AES6+P0AES4)
Mus musculus [6] = experiment: In vivo subcutaneous protective dose was determined in female charles river CD-1 mice infected with Streptococcus pneumoniae; type: functional; conditions: sc, read-out: PD50
Summary of the method: (§3)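 Acute lethal systemic infection model in mice; drug given by subcutaneous injection; potency read out as median protective dose (PD50), in mg/kg.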

Mus musculus [7] = experiment: In vivo oral protective dose was determined in female charles river CD-1 mice infected with Escherichia coli (vogel); type: functional; conditions: Mus musculus, po; read-out: PD50
Summary of the method: (§4)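 Acute lethal systemic infection model in mice; drug given orally by gavage; potency read out as median protective dose (PD50), in mg/kg.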

Mus musculus [8] = experiment: In vivo oral protective dose was determined in female charles river CD-1 mice infected with Streptococcus pneumoniae; type: functional; conditions: read-out: PD50; summary of the method: as §4
Mus musculus [9] = experiment: In vivo subcutaneous protective dose was determined in female charles river CD-1 mice infected with Escherichia coli (vogel); type: functional; conditions: sc, read-out: PD50; summary of the method: as §3

Row | SMILES | MIC (Enterobacter cloacae) [µg/mL] | MIC (Escherichia coli) [µg/mL] | MIC (Klebsiella pneumoniae) [µg/mL] | MIC (Pseudomonas aeruginosa) [µg/mL] | MIC (Bacteria) [µg/mL] | MIC (Streptococcus pneumoniae) [µg/mL] | MIC (Enterococcus faecalis) [µg/mL] | MIC (Streptococcus pyogenes) [µg/mL] | MIC (Staphylococcus aureus [1]) [µg/mL] | MIC (Staphylococcus aureus [2]) [µg/mL] | Ratio [3] | Ratio [4] | DNA cleavage [5] [µg/mL] | ED50 (Mus musculus [6]) [mg/kg] | ED50 (Mus musculus [7]) [mg/kg] | ED50 (Mus musculus [8]) [mg/kg] | ED50 (Mus musculus [9]) [mg/kg]
1 | Cc1c(F)c(N2CCC(C)(CN)C2)cc2c1c(=O)c(C(=O)O)cn2C1CC1 (configuration not stated) | 0.1 (≈ 0.268 µM) | 0.1 (≈ 0.268 µM) | 0.4 (≈ 1.07 µM) | 1.6 (≈ 4.28 µM) | 0.8 (≈ 2.14 µM) | 0.006 (≈ 0.0161 µM) | 0.1 (≈ 0.268 µM) | 0.013 (≈ 0.0348 µM) | 0.025 (≈ 0.0669 µM) | 0.006 (≈ 0.0161 µM) | 0.35 | 0.016 | 0.75 |  |  |  | 
2 | O=C(O)c1cn(C2CC2)c2c(F)c(N3CCNCC3)c(F)cc2c1=O | 0.05 (≈ 0.143 µM) |  |  |  | 0.1 (≈ 0.286 µM) |  |  |  |  |  | 0.076 | 0.4 | 0.5 | 29 | 0.45 | 59 | 0.25
3 | CCNCC1CCN(c2cc3c(c(C)c2F)c(=O)c(C(=O)O)cn3-c2ccc(F)cc2F)C1 (configuration not stated) | 0.8 (≈ 1.74 µM) | 0.4 (≈ 0.871 µM) | 0.8 (≈ 1.74 µM) | 3.1 (≈ 6.75 µM) | 1.6 (≈ 3.48 µM) | 0.025 (≈ 0.0544 µM) | 0.2 (≈ 0.435 µM) | 0.025 (≈ 0.0544 µM) | 0.1 (≈ 0.218 µM) | 0.025 (≈ 0.0544 µM) | 1.05 | 0.05 | 0.75 |  |  |  | 
4 | O=C(O)c1cn(C2CC2)c2c(Cl)c(N3CCNCC3)c(F)cc2c1=O | 0.025 (≈ 0.0683 µM) | 0.025 (≈ 0.0683 µM) | 0.05 (≈ 0.137 µM) | 0.4 (≈ 1.09 µM) | 0.1 (≈ 0.273 µM) | 0.1 (≈ 0.273 µM) | 0.4 (≈ 1.09 µM) | 0.2 (≈ 0.547 µM) | 0.1 (≈ 0.273 µM) | 0.05 (≈ 0.137 µM) | 0.066 | 0.13 | 0.5 |  |  |  | 
5 | CCn1cc(C(=O)O)c(=O)c2c(C)c(F)c(N3CCC(N)C3)c(F)c21 (configuration not stated) | 0.05 (≈ 0.142 µM) | 0.05 (≈ 0.142 µM) | 0.2 (≈ 0.569 µM) | 1.6 (≈ 4.55 µM) | 0.4 (≈ 1.14 µM) | 1.6 (≈ 4.55 µM) | 0.8 (≈ 2.28 µM) | 3.1 (≈ 8.82 µM) | 0.4 (≈ 1.14 µM) | 0.1 (≈ 0.285 µM) | 0.2 | 0.69 | 3 |  |  |  | 
6 | Cc1c(F)c(N2CCC(C)(CN)C2)c(F)c2c1c(=O)c(C(=O)O)cn2C1CC1 (configuration not stated) | 0.05 (≈ 0.128 µM) | 0.05 (≈ 0.128 µM) | 0.1 (≈ 0.255 µM) | 0.8 (≈ 2.04 µM) | 0.2 (≈ 0.511 µM) | 0.003 (≈ 0.00766 µM) | 0.025 (≈ 0.0639 µM) | 0.003 (≈ 0.00766 µM) | 0.006 (≈ 0.0153 µM) | 0.003 (≈ 0.00766 µM) | 0.13 | 0.0053 | 3.75 |  |  |  | 
7 | CCNCC1CCN(c2c(F)cc3c(=O)c(C(=O)O)cn(C4CC4)c3c2F)C1 (configuration not stated) [PD-117558] |  |  | 0.1 (≈ 0.255 µM) | 0.4 (≈ 1.02 µM) | 0.2 (≈ 0.511 µM) |  |  | 0.025 (≈ 0.0639 µM) |  | 0.013 (≈ 0.0332 µM) | 0.13 | 0.025 | 0.25 | 2 | 4.2 | 3.3 | 1
8 | CCNCC1CCN(c2cc3c(c(C)c2F)c(=O)c(C(=O)O)cn3CC)C1 (configuration not stated) | 3.1 (≈ 8.26 µM) | 1.6 (≈ 4.26 µM) | 6.3 (≈ 16.8 µM) | 25 (≈ 66.6 µM) | 12.5 (≈ 33.3 µM) | 0.8 (≈ 2.13 µM) | 1.6 (≈ 4.26 µM) | 1.6 (≈ 4.26 µM) | 1.6 (≈ 4.26 µM) | 0.4 (≈ 1.07 µM) | 6.28 | 1.06 | 3 |  |  |  | 
9 | CC1CN(c2cc3c(cc2F)c(=O)c(C(=O)O)cn3-c2ccc(F)cc2F)CCN1 (configuration not stated) [TEMAFLOXACIN] | 0.05 (≈ 0.12 µM) | 0.05 (≈ 0.12 µM) | 0.1 (≈ 0.24 µM) | 1.6 (≈ 3.83 µM) | 0.2 (≈ 0.479 µM) | 0.1 (≈ 0.24 µM) | 0.2 (≈ 0.479 µM) | 0.1 (≈ 0.24 µM) | 0.1 (≈ 0.24 µM) | 0.025 (≈ 0.0599 µM) | 0.15 | 0.087 | 0.75 |  |  |  | 
